According to ChEMBL document CHEMBL1240452, “Synthesis and toxicity towards normal and cancer cell lines of benzimidazolequinones containing fused aromatic rings and 2-aromatic ring substituents” (Eur J Med Chem, 2010):

How the values were obtained:
Type in all cases: functional, cell-based
DU-145 = assay: Cytotoxicity against human DU145 cells after 72 hrs by MTT assay; details: DU-145, 72 h
Procedure, shortened: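 DU145 prostate cancer cells, grown in RPMI-1640 with 10% heat-inactivated FBS, penicillin-streptomycin and 2 mM L-glutamine, seeded at 2000 cells/well. Treated aerobically for 72 h at 37 °C, then incubated 3 h with MTT. Formazan dissolved in DMSO; A550 read against 690 nm reference. Viability as % of DMSO-only wells, mean of ≥3 independent experiments; IC50 from nonlinear regression of dose-response curves.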

HeLa = assay: Cytotoxicity against human HeLa cells after 72 hrs by MTT assay
Procedure, shortened: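 HeLa (CCL-2) cervical cancer cells, maintained in DMEM with 10% heat-inactivated FBS, penicillin-streptomycin, 2 mM L-glutamine and non-essential amino acids, plated at 1000 cells/well. Aerobic 72 h exposure at 37 °C, then 3 h MTT; formazan taken up in DMSO, read at 550/690 nm. Viability as % DMSO-only value, ≥3 independent experiments; IC50 by nonlinear regression.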

[1] = Cytotoxicity against human GM00637 cells after 72 hrs by MTT assay; details: GM00637, 72 h
Procedure, shortened: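 Normal human skin fibroblasts GM00637, seeded at 10,000 cells/well and exposed aerobically for 72 h at 37 °C. MTT added for a final 3 h; formazan crystals dissolved in DMSO; absorbance 550 nm with 690 nm reference. Viability relative to DMSO-only control, from at least three independent experiments; IC50 estimated by nonlinear regression of dose-response data.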

| SMILES | IC50 (DU-145) [nM] | IC50 (HeLa) [nM] | IC50 [1] [nM] |
| --- | --- | --- | --- |
| CO[C@@]12[C@H](COC(N)=O)C3=C(C(=O)C(C)=C(N)C3=O)N1C[C@@H]1N[C@@H]12 [MITOMYCIN] | 170 | 270 | 460 |
| CC1Cn2c(nc3c2C(=O)C=CC3=O)-c2ccccc21 (stereo not drawn) | 1090 | 1490 | 1650 |
| CC1Cn2c(nc3ccccc32)-c2ccc3ccccc3c21 (stereo not drawn) | – | > 10000 | > 10000 |
| CCn1c(-c2ccc3ccccc3c2)nc2c1C(=O)C=CC2=O | 60 | 70 | 40 |
| CC1Cn2c(nc3c2C(=O)C=CC3=O)-c2ccc3ccccc3c21 (stereo not drawn) | 780 | 1170 | 2440 |
| CC1Cn2c(nc3c2C(=O)C=CC3=O)-c2cccnc21 (stereo not drawn) | 700 | 1510 | 740 |
| CCn1c(-c2ccccc2)nc2c1C(=O)C=CC2=O | 70 | 180 | 150 |
| CCn1c(-c2cccnc2)nc2c1C(=O)C=CC2=O | 1270 | 1500 | 480 |
